Laboratory results reported in ChEMBL document CHEMBL1142565, “Prenylbicyclogermacrane diterpenoids from the formosan soft coral Nephthea pacifica” (2005).
In brackets after ≈: the same amount, converted by molar mass.

Assays:
HT-29 = experiment: Cytotoxicity against human HT-29 cells 0.5 to 50 ug/ml; type: functional, cell-based
In short: (§1)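 Cells tested at three concentrations (50, 5 and 0.5 μg/mL). HT-29 (human colon adenocarcinoma) obtained from ATCC. P-388 (mouse lymphocytic leukemia) line supplied by an outside laboratory. Assay otherwise run per a previously described procedure.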

P388 [1] = experiment: Cytotoxicity against mouse P388 cells at 0.5 to 50 ug/ml; type: functional, cell-based; in short: as §1
P388 [2] = experiment: Cytotoxicity against mouse P388 cells; type: functional; details: read-out: ED50 (the source's name)
In short: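 P-388 mouse lymphocytic leukemia cells, supplied by an academic laboratory. Test compounds were run at three concentrations (50, 5 and 0.5 μg/mL), following a previously described cytotoxicity procedure.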

Compound | Activity (HT-29) | Activity (P388 [1]) | EC50 (P388 [2]) [µg/mL]
CC(=O)O[C@H]1/C=C(\C)CC[C@](C)(C/C=C/C(C)(C)OO)[C@H]2C[C@@H]2[C@@](C)(O)C1 | Not toxic | Not toxic | –
C=C(C)C(CC[C@@]1(C)CC[C@]2(C)O[C@H]2CC[C@](C)(O)[C@H]2C[C@@H]21)OO (stereo not given in full) | Not toxic | Not toxic | –
C=C1CC/C=C(\C)CC[C@](C)(C/C=C/C(C)(C)O)[C@H]2C[C@H]12 | Not toxic | Not toxic | –
C=C(C)C(O)CC[C@@]1(C)CC[C@]2(C)O[C@H]2CC[C@](C)(O)[C@H]2C[C@@H]21 (stereo not given in full) | Not toxic | Not toxic | –
CC(C)(O)/C=C/C[C@@]1(C)CC[C@]2(C)O[C@H]2CC[C@](C)(O)[C@H]2C[C@@H]21 | Not toxic | Not toxic | –
C/C1=C\CC[C@](C)(O)[C@H]2C[C@@H]2[C@@](C)(C/C=C/C(C)(C)O)CC1 | Not toxic | Not toxic | –
C=C1CC/C=C(\C)CC[C@](C)(CCC=C(C)C)[C@H]2C[C@H]12 | Not toxic | Not toxic | –
CC(C)(/C=C/C[C@@]1(C)CC[C@]2(C)O[C@H]2CC[C@](C)(O)[C@H]2C[C@@H]21)OO [PACIFICIN C] | Not toxic | – | 1.44 (≈ 4.25 µM)
C=C(C)C(CC[C@@]1(C)CC/C(C)=C/[C@H](OC(C)=O)C[C@](C)(O)[C@H]2C[C@@H]21)OO (stereo not given in full) [PACIFICIN H] | Not toxic | – | 2.01 (≈ 5.28 µM)
CC(C)=CCC[C@@]1(C)CC[C@]2(C)O[C@H]2CC[C@](C)(O)[C@H]2C[C@@H]21 | Not toxic | Not toxic | –
